Screens as filed in PubChem.
The full list was thinned out, with hits kept by preference.
A1 apoptosis 2: compounds inhibiting A1, read as caspase activation. 24,000 tested, under 10 active. AID 2465. MEF A1-2A-BIM cells, caspase-Glo luminescence, 3 h; percent of clofoctol response, DMSO zero. caspase activation, % (no concentration beside the values); in the data active = caspase activation above about 5.9%; inconclusive = no clear call, values can overlap the other calls; inactive = below about 2.2%
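system = A1-2A-BIM-expressing MEF cells | quantity = 2500 MEF cells/well | dosing = 50 nL compound per well, pinned | schedule = overnight cell settling, then 3 h compound exposure, 37 °C | signal = luminescence from DEVD-luciferin Caspase-Glo reagent, 1:1 in 50 mM HEPES, 1 h RT | read-out = Caspase-3/7 activation, seen as rise in luminescence signal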
INS-1E ATP HTS: rescue of cytokine-induced death in INS-1E beta cells; INS-1E cytokine-induced death, ATP luminescence, 48 h; normalised: neutral wells 0, positive control 100; protection from cytokine-induced ATP loss, % at 10 µM; 0.1% of 20,000 active;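 active = mean replicate protection from cytokine-induced ATP loss at least 50% and at least 75% of replicates each reaching 50%; inconclusive = meets only one of the two criteria, mean or replicate share; inactive = fails both the mean and replicate share criteria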
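Assay system: INS-1E rat cells / Quantity: 8000 cells per well / Medium: RPMI without phenol red, 5% FBS / Probe or stimulus: three-cytokine cocktail (IFN-γ, TNF-α, IL-1β) / Dosing: one compound concentration, pin transfer / Timing: 48 h co-treatment, 10 min post-lysis read / Technique: CellTiter-Glo luminescence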
T cruzi HTS: inhibitors of intracellular Trypanosoma cruzi. AID 651903. intracellular Trypanosoma cruzi in host cells, plate reader. 4.9% of 22,000 active. activity score (inhibition), % at 5.01 µM; in the data active = activity score above about 55%; inconclusive = no clear call, values can overlap the other calls;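 also: parasites and compound incubated about four days before reading; 0% = median of neutral control wells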
* = called active by the depositor; ? = inconclusive; . = no result shown.

SMILES | A1 apoptosis 2 | INS-1E ATP HTS | T cruzi HTS
C[C@H](CO)N1C[C@H](C)[C@@H](CN(C)Cc2ccc3c(c2)OCO3)Oc2c(NC(=O)Nc3ccc(C(F)(F)F)cc3)cccc2C1=O | . | -36.3 | 83.5*
C[C@@H]1CN([C@H](C)CO)C(=O)Cc2cc(NC(=O)Cc3cn(C)c4ccccc34)ccc2O[C@H]1CN(C)Cc1ccc(Cl)c(Cl)c1 | . | -17.0 | 62.9*
NC(=O)COc1ccc(/C=N/NC(=O)c2ccccc2O)cc1 | -0.4 | -18.6 | -8.4
O=C(N/N=C/c1ccc(Br)s1)c1ccccc1O | -8.9 | -118.3 | -14.6
C[C@@H]1CN([C@H](C)CO)C(=O)c2cccc(NC(=O)Nc3ccc(C(F)(F)F)cc3)c2O[C@@H]1CN(C)Cc1ccc2c(c1)OCO2 | 0.7 | -26.7 | ?
COc1ccc(CN(C)C[C@@H]2Oc3ccc(NC(=O)Nc4ccc(C(F)(F)F)cc4)cc3CC(=O)N([C@H](C)CO)C[C@H]2C)cc1 | 0.4 | -7.7 | -8.3
C[C@@H]1CN([C@@H](C)CO)C(=O)Cc2cc(NC(=O)Nc3ccc4c(c3)OCO4)ccc2O[C@@H]1CN(C)Cc1ccc(Cl)c(Cl)c1 | . | -39.9 | 46.9
Cc1noc(C)c1S(=O)(=O)Nc1ccc2c(c1)C(=O)N([C@H](C)CO)C[C@@H](C)[C@@H](CN(C)C(=O)NC1CCCCC1)O2 | -2.3 | 6.3 | 3.8
CNC[C@@H]1OCCCC[C@H](C)Oc2ccc(NC(=O)Nc3ccc(F)cc3)cc2C(=O)N([C@@H](C)CO)C[C@H]1C | 0.3 | . | .
O=C(NO)c1cccc(C(=O)N/N=C/C2=CCCCC2)c1 | -0.5 | -3.6 | -3.1
C[C@H]1CN([C@@H](C)CO)C(=O)Cc2cc(NC(=O)Cc3ccccc3)ccc2O[C@@H]1CN(C)Cc1ccc(C(F)(F)F)cc1 | -0.1 | -5.5 | 58.3*
COC(=O)CCCCCCC(=O)N/N=C/c1ccc(N(C)C)cc1 | 1.0 | 5.1 | 0.6
C[C@@H]1CN([C@H](C)CO)C(=O)c2cccc(NC(=O)c3ccc(-c4nccs4)cc3)c2O[C@H]1CN(C)Cc1ccc2c(c1)OCO2 | . | -4.1 | 45.2
C[C@@H]1CCCCO[C@H](CN(C)C(=O)Nc2ccc3c(c2)OCO3)[C@@H](C)CN([C@H](C)CO)C(=O)c2cc(NC(=O)Nc3ccc(C(F)(F)F)cc3)ccc2O1 | . | -34.7 | 75.7*
C[C@@H]1CN([C@H](C)CO)C(=O)Cc2cc(NS(=O)(=O)c3ccc(F)cc3)ccc2O[C@@H]1CN(C)C | . | 6.5 | -9.4
C[C@@H]1CN([C@H](C)CO)C(=O)c2cccc(NC(=O)Nc3ccc(C(F)(F)F)cc3)c2O[C@@H]1CN(C)C(=O)NC1CCCCC1 | 0.8 | -109.8 | 82.2*
Cc1noc(C)c1S(=O)(=O)Nc1cccc2c1O[C@@H](CN(C)Cc1ccc(C(=O)Nc3ccccc3N)cc1)[C@@H](C)CN([C@@H](C)CO)C2=O | -1.1 | -16.7 | 66.1*
Cc1noc(C)c1S(=O)(=O)Nc1ccc2c(c1)C(=O)N([C@@H](C)CO)C[C@@H](C)[C@H](CN(C)Cc1ccc3c(c1)OCO3)O2 | . | 0.3 | 1.2
C[C@H](CO)N1C[C@H](C)[C@@H](CN(C)S(=O)(=O)c2cn(C)cn2)Oc2c(cccc2N(C)C)C1=O | -0.6 | 5.5 | 58.9*
NC(=O)C1CCCN(/[N+]([O-])=N/OCCBr)C1 (stereo unspecified) | 0.2 | . | .
C[C@H](CO)N1C[C@H](C)[C@H](CN(C)Cc2cccc(C(F)(F)F)c2)Oc2ncc(-c3cccc(F)c3)cc2C1=O | 0.4 | . | 65.1*
COc1ccc([C@H]2C[C@H]3C(Br)=CC2C(=O)[C@]32CO2)cc1 | 0.3 | . | .
Cc1ccc(S(=O)(=O)Nc2ccc3c(c2)CC(=O)N([C@@H](C)CO)C[C@@H](C)[C@@H](CN(C)Cc2ccc(Cl)c(Cl)c2)O3)cc1 | 0.5 | -30.2 | 58.7*
C[C@@H]1CCCCO[C@H](CN(C)S(=O)(=O)c2cn(C)cn2)[C@@H](C)CN([C@@H](C)CO)C(=O)c2cc(NC(=O)Nc3ccccc3)ccc2O1 | 0.1 | . | .
CNC[C@@H]1Oc2ncc(-c3cc4ccccc4o3)cc2C(=O)N([C@H](C)CO)C[C@@H]1C | -0.6 | . | 78.7*
SMILES | A1 apoptosis 2 | INS-1E ATP HTS | T cruzi HTS
Cc1ccc(S(=O)(=O)N(C)C[C@@H]2Oc3c(NC(=O)Nc4ccc(C(F)(F)F)cc4)cccc3C(=O)N([C@@H](C)CO)C[C@@H]2C)cc1 | . | -25.7 | -1.2
CC(/C=C/C(=O)NO)=C\c1cccc(OCc2ccc(-c3ccncc3)cc2)c1 | 0.4 | . | .
CC(C)=CCC[C@@H](C)C/C=N/NC(=O)CCCCC(=O)NO | 0.2 | 2.6 | 13.9
C[C@@H]1CN([C@@H](C)CO)C(=O)c2cc(NC(=O)Nc3ccc(C(F)(F)F)cc3)ccc2O[C@H]1CN(C)C(=O)Nc1ccc(C(F)(F)F)cc1 | -0.8 | -105.8 | 74.4*
Cc1ccc(S(=O)(=O)Nc2ccc3c(c2)C(=O)N([C@@H](C)CO)C[C@@H](C)[C@H](CN(C)Cc2ccc(-c4ccccc4)cc2)O3)cc1 | . | -7.7 | ?
C[C@H](CO)N1C[C@H](C)[C@@H](CN(C)Cc2ccc(Oc3ccccc3)cc2)Oc2c(NC(=O)c3cnccn3)cccc2C1=O | . | -42.4 | ?
C[C@@H]1CN([C@@H](C)CO)C(=O)c2cccc(NC(=O)Nc3ccc(C(F)(F)F)cc3)c2O[C@H]1CN(C)C(=O)NC1CCCCC1 | -0.6 | -7.2 | -9.4
C[C@H]1CN([C@@H](C)CO)C(=O)c2cccc(NC(=O)Nc3ccc(C(F)(F)F)cc3)c2O[C@@H]1CN(C)C(=O)Nc1ccc(F)cc1 | 0.2 | 8.2 | 3.0
COc1ccc(S(=O)(=O)N(C)C[C@H]2Oc3ccc(NS(=O)(=O)c4ccc(F)cc4)cc3CC(=O)N([C@@H](C)CO)C[C@H]2C)cc1 | -0.1 | 1.1 | 14.0
O=C(NCCO)C1=C[C@H](Oc2ccccc2I)[C@@H](O)[C@H](N(Cc2ccco2)C(=O)Cc2ccccc2)C1 | -0.3 | . | .
C[C@H]1CN([C@@H](C)CO)C(=O)c2cccc(NC(=O)c3ccc(-c4nccs4)cc3)c2O[C@@H]1CN(C)Cc1ccc(Oc2ccccc2)cc1 | -0.3 | 5.3 | 30.6
O=C(N/N=C/c1cc(Cl)cc(Cl)c1O)c1ccccn1 | -2.5 | -63.3 | 71.0*
COc1ccc(CN(C)C[C@H]2Oc3ccc(NS(=O)(=O)c4ccc(Cl)cc4)cc3CC(=O)N([C@H](C)CO)C[C@H]2C)cc1 | -1.1 | -5.4 | 71.4*
C[C@H](CO)N1C[C@H](C)[C@@H](CN(C)S(=O)(=O)c2ccc(F)cc2)Oc2c(NC(=O)c3nc4ccccc4s3)cccc2C1=O | . | -13.0 | ?
C[C@H](CO)N1C[C@H](C)[C@H](CN(C)Cc2ccc(C(F)(F)F)cc2)Oc2ccc(NS(=O)(=O)c3ccc(F)cc3)cc2C1=O | 0.6 | -4.9 | -7.4
C[C@@H]1CN([C@@H](C)CO)C(=O)c2cc(N(C)C)ccc2O[C@@H]1CN(C)Cc1ccc(-c2ccccc2)cc1 | . | -15.1 | 64.5*
